Screening data deposited in PubChem by Broad Institute.
A selection: hits, their analogues and other compounds. The true share with any hit is near 3.7%.
E-selectin induc: E-selectin induction on HUVECs. P16581. HUVEC E-selectin immunofluorescence imaging; normalized: neutral wells 0, TNF-alpha wells 100. activation, % at 7.58 µM. 260,000 compounds, 0.37% hits;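 active = mean E-selectin-positive cell signal at least 10% of the positive control, reached in at least 60% of replicates, without over 20% cell loss; inconclusive = no rule given, readout overlaps actives, possibly toxicity-flagged; inactive = the rest, including those meeting only one limit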
Target sequence (P16581 whole entry, looked up): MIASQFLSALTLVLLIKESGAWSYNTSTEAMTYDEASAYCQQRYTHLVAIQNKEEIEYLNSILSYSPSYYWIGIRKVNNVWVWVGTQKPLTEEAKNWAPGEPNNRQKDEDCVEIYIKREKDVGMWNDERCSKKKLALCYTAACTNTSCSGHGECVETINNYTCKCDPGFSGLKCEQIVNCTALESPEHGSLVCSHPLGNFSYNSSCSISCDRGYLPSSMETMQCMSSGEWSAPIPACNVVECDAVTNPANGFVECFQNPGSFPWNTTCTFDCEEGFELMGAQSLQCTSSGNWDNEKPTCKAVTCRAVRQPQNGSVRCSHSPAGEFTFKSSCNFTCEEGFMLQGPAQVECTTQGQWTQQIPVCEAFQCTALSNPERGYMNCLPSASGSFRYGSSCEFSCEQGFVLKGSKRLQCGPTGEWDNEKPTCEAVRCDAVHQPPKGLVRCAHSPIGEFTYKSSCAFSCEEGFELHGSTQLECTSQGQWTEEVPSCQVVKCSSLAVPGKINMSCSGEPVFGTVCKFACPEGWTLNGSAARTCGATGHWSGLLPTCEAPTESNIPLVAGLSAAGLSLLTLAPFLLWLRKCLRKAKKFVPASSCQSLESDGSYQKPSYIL
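Test system: HUVEC | Signal: Immunofluorescence imaging | Read-out: Percent E-selectin-positive cells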
ERAP1 HTS inh: blocks human ERAP1 aminopeptidase activity; recombinant ERAP1, Leu-AMC fluorescence, 60 min; inhibition, % at 10.7 µM; 340,000 compounds, 0.15% hits; AID 652197;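 active = mean replicate inhibition of at least 30%, or all replicates individually reaching that 30% level; inactive = mean below 30% and not every replicate reaching it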;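 also: 0% = neutral control wells and 100% = L-leucinethiol positive control wells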
F508del corr: correctors of CFTR F508del function in bronchial epithelial cells. activity (quench increase), % at 7.58 µM. CFBE cells, YFP halide quenching; stimulated with forskolin plus potentiator P3; % fluorescence drop versus neutral controls. 350,000 compounds, 0.36% hits;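 active = mean added fluorescence quench of at least 8% versus neutral control, with both replicates also reaching 8%; inconclusive = only one of the mean or replicate conditions met; inactive = mean below 8% and not both replicates reaching 8%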;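 also: cells transiently co-express mutant CFTR-F508del with the halide-sensitive YFP; corrector assay measuring rescue of mutant channel to the surface after 24 h compound exposure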
FGF22 binding: binders of recombinant human FGF22 by thermal shift. Q9HCT0. activity (Tm shift, normalised), % at 9.99 µM. 340,000 compounds, 1.5% hits. SYPRO orange fluorescence; percent of sucrose octasulfate shift, DMSO zero;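 active = mean Tm shift, scaled 0 neutral to 100 positive control, at about 1.3% or above, every replicate too, limit read from the data; inconclusive = no clear call, values can overlap the other calls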
DENV2 CPE: inhibitors of DENV2 cytopathic effect; DENV2-infected cells, cytopathic effect rescue, plate reader; 350,000 compounds, 1.7% hits; CPE inhibition, % at 9.99 µM; in the data active = CPE inhibition above about 20%, passing the limit was not always enough; inconclusive = no clear call, values can overlap the other calls; tested in BHK-21 cells;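 also: 0% = median of neutral control wells and 100% = median of positive control wells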
* = called active by the depositor.

Results for Cc1cc(C)n(-c2n[nH]c(=O)c3ccccc23)n1 ?
E-selectin induc: 8; ERAP1 HTS inh: -4; F508del corr: 1; FGF22 binding: 0; DENV2 CPE: 1

What do the screens show for `COc1ccc2c3c([nH]c2c1)[C@H](CO)N(C(=O)Nc1ccc(F)cc1)CC31CCN(S(=O)(=O)c2ccccc2)CC1`?
E-selectin induc: -1; F508del corr: 8.8*; DENV2 CPE: inconclusive

What do the screens show for `Cn1cnc(CCNC(=O)C[C@H]2CC[C@@H]3[C@H](COC[C@H](O)CN3C(=O)Nc3ccccc3)O2)c1`?
E-selectin induc: 0; ERAP1 HTS inh: 1; F508del corr: -1; FGF22 binding: 0; DENV2 CPE: -3

What do the screens show for `COc1ccccc1-c1cncc(NC(C)=O)n1`?
E-selectin induc: 0; ERAP1 HTS inh: -2; F508del corr: -2; FGF22 binding: 0; DENV2 CPE: 27*

Results for COc1ccc(S(=O)(=O)Nc2ccc3c(c2)CC(=O)N([C@@H](C)CO)C[C@@H](C)[C@@H](CN(C)Cc2ccc(C(=O)O)cc2)O3)cc1 ?
E-selectin induc: 0; ERAP1 HTS inh: -2; F508del corr: 3; FGF22 binding: 0; DENV2 CPE: -1

How did Cc1ccc(S(=O)(=O)N(C)C[C@H]2OCCCC[C@@H](C)Oc3ccc(NS(=O)(=O)c4c(C)noc4C)cc3C(=O)N([C@H](C)CO)C[C@H]2C)cc1 do in these assays?
ERAP1 HTS inh: -2; F508del corr: -4; FGF22 binding: -1; DENV2 CPE: 21*

How did CC(=O)Nc1ccc(S(=O)(=O)NC2(C(F)(F)F)C(=O)Nc3c2c(=O)n(C)c(=O)n3C)cc1 (configuration not stated) do in these assays?
ERAP1 HTS inh: 4; F508del corr: -3; FGF22 binding: 0

What do the screens show for `C[C@H]1CCCCO[C@H](CN(C)C(=O)Cc2ccccc2)[C@@H](C)CN([C@@H](C)CO)C(=O)c2cc(NS(=O)(=O)c3ccc(Cl)cc3)ccc2O1`?
E-selectin induc: 0; ERAP1 HTS inh: 3; F508del corr: -3; FGF22 binding: 0; DENV2 CPE: 28*

Results for C[C@@H]1CN([C@H](C)CO)C(=O)Cc2cc(NC(=O)NC3CCCCC3)ccc2O[C@@H]1CN(C)Cc1ccc(C(=O)Nc2ccccc2N)cc1 ?
ERAP1 HTS inh: 0; F508del corr: -2; FGF22 binding: 0; DENV2 CPE: 28*

How did C[C@H](CO)N1C[C@H](C)[C@H](CN(C)C(=O)Cc2ccccc2)Oc2ncc(C3=CCCCC3)cc2C1=O do in these assays?
E-selectin induc: 0; ERAP1 HTS inh: 1; F508del corr: 3; FGF22 binding: 0; DENV2 CPE: 17

How did C[C@@H]1CN([C@H](C)CO)C(=O)c2cc(C#C[C@@H](C)O)cnc2O[C@H]1CN(C)CC1CCCCC1 do in these assays?
E-selectin induc: 1; ERAP1 HTS inh: 1; F508del corr: -2; FGF22 binding: 0; DENV2 CPE: 8

How did CCCN1C[C@@H](C)[C@@H](OC)CN(C)C(=O)c2cc(NC(=O)c3cccc(F)c3)ccc2OC[C@@H]1C do in these assays?
E-selectin induc: 0; ERAP1 HTS inh: 4; F508del corr: 2; FGF22 binding: 0; DENV2 CPE: 27*

Results for CC(=O)N(C)C[C@H]1Oc2cc(-c3cccnc3)ccc2S(=O)(=O)N([C@@H](C)CO)C[C@H]1C ?
E-selectin induc: -1; ERAP1 HTS inh: 0; FGF22 binding: 0; DENV2 CPE: -4

What do the screens show for `O=C(COC(=O)c1ccc(NC(=O)C2CC=CCC2C(=O)O)cc1)c1ccccc1` (configuration not stated)?
ERAP1 HTS inh: -15; F508del corr: -3; FGF22 binding: 0; DENV2 CPE: 68*

What do the screens show for `CCN(CC)Cc1c(O)c(Cl)cc2c(C)cc(=O)oc12`?
ERAP1 HTS inh: 66*; F508del corr: 3; FGF22 binding: 1; DENV2 CPE: 1

How did O=C(CSc1nc2ccccc2n1-c1ccccc1)Nc1ncc(Cl)cc1Cl do in these assays?
E-selectin induc: 2; ERAP1 HTS inh: 1; F508del corr: 8.7*; FGF22 binding: 0; DENV2 CPE: -1

Results for CCNC(=O)[C@H]1[C@H](CO)[C@H]2Cn3c(ccc(-c4ccc(OC)cc4)c3=O)[C@@H]1N2CC ?
E-selectin induc: 2; ERAP1 HTS inh: -2; F508del corr: -1; FGF22 binding: 0; DENV2 CPE: 79*

What do the screens show for `CO[C@H](CN(C)S(=O)(=O)c1cccc(Cl)c1)[C@H](C)CN([C@H](C)CO)S(=O)(=O)c1ccc(Cl)cc1`?
E-selectin induc: 0; ERAP1 HTS inh: -3; F508del corr: 0; FGF22 binding: 0; DENV2 CPE: -5

Results for Cc1cc(CSc2ccccc2)ccc1NC(=O)COc1ccccc1C ?
ERAP1 HTS inh: -1; F508del corr: 2; FGF22 binding: 44*; DENV2 CPE: -6

Results for Cc1ccccc1-c1ccc([C@H]2[C@H]3CN(C(=O)Cc4ccccn4)CC(=O)N3[C@H]2CO)cc1 ?
E-selectin induc: -1; ERAP1 HTS inh: -2; F508del corr: 0; FGF22 binding: -1; DENV2 CPE: -3

How did CC#CC[N+](C)(C)CCCCCCCCCCCC do in these assays?
E-selectin induc: 1; ERAP1 HTS inh: 42*; F508del corr: 4; FGF22 binding: 0; DENV2 CPE: 3

How did Clc1ccc2nc(C3CCCCC3)c(CC3CCCCC3)n2c1 do in these assays?
ERAP1 HTS inh: 0; F508del corr: 1; FGF22 binding: 0; DENV2 CPE: 38*

What do the screens show for `O=C(COc1cccc2cccnc12)N1CCc2ccccc21`?
ERAP1 HTS inh: 1; F508del corr: -2; FGF22 binding: 43*; DENV2 CPE: -4

Results for CCC(=O)N1CC2(C1)[C@H](c1ccc(-c3ccccc3C)cc1)[C@@H](CO)N2C(C)=O ?
E-selectin induc: 10; ERAP1 HTS inh: 0; F508del corr: -1; FGF22 binding: 0; DENV2 CPE: -4
